What all share (format): functional
One assay deals with Cryptococcus neoformans. Nature of the assay: Antifungal activity against Cryptococcus neoformans after 72 hrs. The method, boiled down:
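NCCLS-based broth dilution against C. neoformans. Test agents were in DMSO in growth medium, inoculated and held at 35 °C, and MIC80 was read at 72 h. MIC80 is the first well with roughly 80% less growth than the drug-free well. Each value averages three replicate tests.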

The subject of a further assay is Candida albicans. Nature of the assay: Antifungal activity against Candida albicans SC5314 after 24 hrs. The settings on record: SC5314, 24 h. The method, boiled down:
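Broth dilution MIC per NCCLS recommendations. Compounds were dissolved in DMSO in growth medium, then inoculated and incubated at 35 °C, with growth read at 24 h for C. albicans. MIC80 is the first well showing about 80% growth reduction versus the drug-free well. Values are the mean of three replicate tests.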

For the next assay, the system named is Aspergillus fumigatus. The experiment in a line: Antifungal activity against Aspergillus fumigatus after 5 to 7 days. In short, it runs like this: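 Filamentous fungi were tested by broth dilution following NCCLS recommendations. Compounds were dissolved in DMSO in growth medium, inoculated and incubated at 35 °C, with MIC80 read after 5–7 days. MIC80 is the first well with approximately 80% growth reduction relative to the drug-free well. Results are the mean of three replicates.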

Each structure is given as a SMILES string. Converted amounts (≈) assume the structure as drawn.

One may read the MIC80 as an inhibitory concentration at the 80% level, which refers to growth in some studies and to a panel of isolates in others. Lower therefore signals higher susceptibility. In the case of `C[C@@H](N(Cc1ccc(Cl)cc1)C1CC1)[C@](O)(Cn1cncn1)c1ccc(F)cc1F`, the MIC80 is 4 µg/mL (≈ 9.24 µM) with Cryptococcus neoformans, 8 µg/mL (≈ 18.5 µM) against Candida albicans and > 64 µg/mL with Aspergillus fumigatus.
As to `C[C@@H](NC1CCCCC1)[C@](O)(Cn1cncn1)c1ccc(F)cc1F`, the MIC80 came out at 0.5 µg/mL (≈ 1.43 µM) in the assay on Cryptococcus neoformans, 0.5 µg/mL (≈ 1.43 µM) in the assay with Candida albicans and 8 µg/mL (≈ 22.8 µM) in the assay with Aspergillus fumigatus.
Regarding `COCCCN[C@H](C)[C@](O)(Cn1cncn1)c1ccc(F)cc1F`, the figures for the MIC80 against Cryptococcus neoformans, against Candida albicans and in the assay with Aspergillus fumigatus were 0.5 µg/mL (≈ 1.47 µM), 0.25 µg/mL (≈ 0.734 µM) and 2 µg/mL (≈ 5.88 µM), respectively.
Take `C[C@@H](n1cc(-c2ccc(F)cc2)nn1)[C@](O)(Cn1cncn1)c1ccc(F)cc1F`: the MIC80 in the assay on Cryptococcus neoformans came out at 0.0625 µg/mL (≈ 0.151 µM); against Candida albicans, 0.0625 µg/mL (≈ 0.151 µM); against Aspergillus fumigatus, 32 µg/mL (≈ 77.2 µM).
Consider `CC(C)N[C@H](C)[C@](O)(Cn1cncn1)c1ccc(F)cc1F`, for which the MIC80 in the assay on Cryptococcus neoformans was determined as 0.25 µg/mL (≈ 0.806 µM); against Candida albicans, 0.25 µg/mL (≈ 0.806 µM); against Aspergillus fumigatus, 16 µg/mL (≈ 51.6 µM).
Take `C[C@@H](n1cc(-c2cccc(F)c2)nn1)[C@](O)(Cn1cncn1)c1ccc(F)cc1F`: the figures for the MIC80 with Cryptococcus neoformans, in the assay on Candida albicans and against Aspergillus fumigatus were 0.0625 µg/mL (≈ 0.151 µM), 0.25 µg/mL (≈ 0.603 µM) and > 64 µg/mL, respectively.
As to `C[C@@H](N=[N+]=[N-])[C@](O)(Cn1cncn1)c1ccc(F)cc1F`, the values for the MIC80 in the assay on Cryptococcus neoformans, against Candida albicans and in the assay with Aspergillus fumigatus were 0.0625 µg/mL (≈ 0.212 µM), 0.0156 µg/mL (≈ 0.053 µM) and 8 µg/mL (≈ 27.2 µM), respectively.
Take `CCC(C)N[C@H](C)[C@](O)(Cn1cncn1)c1ccc(F)cc1F` (stereo partly drawn): the figures for the MIC80 in the assay with Cryptococcus neoformans, in the assay with Candida albicans and against Aspergillus fumigatus were 0.125 µg/mL (≈ 0.385 µM), 0.125 µg/mL (≈ 0.385 µM) and 4 µg/mL (≈ 12.3 µM), respectively.
As to `C[C@@H](n1cc(-c2ccncc2)nn1)[C@](O)(Cn1cncn1)c1ccc(F)cc1F`, the MIC80 was 1 µg/mL (≈ 2.52 µM) with Cryptococcus neoformans, 1 µg/mL (≈ 2.52 µM) with Candida albicans and > 64 µg/mL against Aspergillus fumigatus.
`C[C@@H](N1CCCC1)[C@](O)(Cn1cncn1)c1ccc(F)cc1F`: the MIC80 in the assay on Cryptococcus neoformans was 0.125 µg/mL (≈ 0.388 µM); against Candida albicans, 0.125 µg/mL (≈ 0.388 µM); in the assay on Aspergillus fumigatus, 1 µg/mL (≈ 3.1 µM).
`C[C@@H](n1cc(-c2ccsc2)nn1)[C@](O)(Cn1cncn1)c1ccc(F)cc1F`: the MIC80 was found to be 0.0625 µg/mL (≈ 0.155 µM) with Cryptococcus neoformans, 0.0625 µg/mL (≈ 0.155 µM) with Candida albicans and 4 µg/mL (≈ 9.94 µM) in the assay with Aspergillus fumigatus.
Consider `C[C@@H](n1cc(C2CC2)nn1)[C@](O)(Cn1cncn1)c1ccc(F)cc1F`, for which the MIC80 in the assay with Cryptococcus neoformans stood at 0.0625 µg/mL (≈ 0.173 µM); in the assay with Candida albicans, 0.0625 µg/mL (≈ 0.173 µM); against Aspergillus fumigatus, 32 µg/mL (≈ 88.8 µM).
Consider `C[C@@H](n1cc(-c2ccccc2)nn1)[C@](O)(Cn1cncn1)c1ccc(F)cc1F`, for which the MIC80 with Cryptococcus neoformans was determined as 0.0625 µg/mL (≈ 0.158 µM); in the assay on Candida albicans, 0.125 µg/mL (≈ 0.315 µM); in the assay with Aspergillus fumigatus it was 16 µg/mL (≈ 40.4 µM).
In the case of `C[C@@H](n1cc(-c2ccc(N)cc2)nn1)[C@](O)(Cn1cncn1)c1ccc(F)cc1F`, the MIC80 in the assay on Cryptococcus neoformans is 0.5 µg/mL (≈ 1.22 µM); with Candida albicans it was 0.5 µg/mL (≈ 1.22 µM); with Aspergillus fumigatus, > 64 µg/mL.
For the compound `CCc1ccc(-c2cn([C@H](C)[C@](O)(Cn3cncn3)c3ccc(F)cc3F)nn2)cc1`, the MIC80 is 0.5 µg/mL (≈ 1.18 µM) with Cryptococcus neoformans, 0.5 µg/mL (≈ 1.18 µM) in the assay with Candida albicans and > 64 µg/mL with Aspergillus fumigatus.
Regarding `Cc1ccc(CN(C2CC2)[C@H](C)[C@](O)(Cn2cncn2)c2ccc(F)cc2F)cc1`, the MIC80 was 5 µg/mL (≈ 12.1 µM) against Cryptococcus neoformans, 8 µg/mL (≈ 19.4 µM) against Candida albicans and > 64 µg/mL in the assay on Aspergillus fumigatus.
As for `C[C@@H](n1cc(-c2ccc(Cl)cc2)nn1)[C@](O)(Cn1cncn1)c1ccc(F)cc1F`, the MIC80 in the assay on Cryptococcus neoformans came to 0.0156 µg/mL (≈ 0.0362 µM); in the assay on Candida albicans it was 0.125 µg/mL (≈ 0.29 µM); in the assay on Aspergillus fumigatus, 32 µg/mL (≈ 74.3 µM).
Turning to `CCN(C1CC1)[C@H](C)[C@](O)(Cn1cncn1)c1ccc(F)cc1F`, the MIC80 against Cryptococcus neoformans was 1 µg/mL (≈ 2.97 µM); against Candida albicans, 1 µg/mL (≈ 2.97 µM); in the assay with Aspergillus fumigatus, > 64 µg/mL.
With `CCCN(C1CC1)[C@H](C)[C@](O)(Cn1cncn1)c1ccc(F)cc1F`, the MIC80 against Cryptococcus neoformans stood at 2 µg/mL (≈ 5.71 µM); in the assay with Candida albicans, 1 µg/mL (≈ 2.85 µM); in the assay on Aspergillus fumigatus it was 8 µg/mL (≈ 22.8 µM).
`C[C@@H](n1cc(CN)nn1)[C@](O)(Cn1cncn1)c1ccc(F)cc1F`: the values for the MIC80 in the assay on Cryptococcus neoformans, in the assay with Candida albicans and against Aspergillus fumigatus were 0.25 µg/mL (≈ 0.716 µM), 0.25 µg/mL (≈ 0.716 µM) and > 64 µg/mL, respectively.
As for `CCCCc1ccc(-c2cn([C@H](C)[C@](O)(Cn3cncn3)c3ccc(F)cc3F)nn2)cc1`, the results for the MIC80 against Cryptococcus neoformans, in the assay with Candida albicans and against Aspergillus fumigatus were 8 µg/mL (≈ 17.7 µM), 4 µg/mL (≈ 8.84 µM) and > 64 µg/mL, respectively.

For the origin of these results see ChEMBL document CHEMBL4138173, “Molecular docking, design, synthesis and antifungal activity study of novel triazole derivatives” (2018).
